# Experimental data gathered from unrelated publications.
# Compare with care: the assays were run in different laboratories.
# Target: Serine/threonine-protein kinase 25 (STK25, Homo sapiens, UniProt O00506)
SMILES,effect on,mode,method,concentration,measurement,result
COc1cc2ncnc(Nc3ccc(Oc4ccccc4)c(C)c3C)c2cc1OC,enzyme activity,inhibitor,,1 µM,inhibition,8%
COc1cc(-c2cc(-c3ccc(N4CCNCC4)cc3)cnc2C)cc(OC)c1OC,enzyme activity,inhibitor,,1 µM,inhibition,2%
CC1(C)NC(=O)c2[nH]c3c(Cl)c(Cl)ccc3c2C1C#N (centres unmarked),thermal stability,,DSF,10 µM,ΔTm,1.6 °C
C[C@@H]1CN(c2cc(-c3nn(C)c4ccc(OC5(C)CC5)cc34)ncn2)C[C@H](C)O1,cell-free assay,,competition with immobilised ligand,1 µM,remaining binding,100%
Nc1ncnc2occ(-c3ccc(NC(=O)Nc4cc(C(F)(F)F)ccc4F)cc3)c12,cell-free assay,inhibitor,,20 µM,remaining signal,77%
CCOc1cc(-c2nncn2C)ccc1Nc1ncc2cc(C)nc(NCC(C)(C)C)c2n1,enzyme activity,inhibitor,FRET,1 µM,inhibition,< 15%
CC(=O)c1c(NS(C)(=O)=O)c2cc(-c3ccc(Cl)cc3)c(-c3ccc(Cl)cc3Cl)nc2n(C)c1=O,cell-free assay,,competition with immobilised ligand,1 µM,remaining binding,100%
O=C(Nc1cnn(-c2csc(C(=O)NC3COC3)c2)c1)Nc1c(F)cccc1Cl,enzyme activity,inhibitor,,5 µM,remaining activity,96.1%
CO[C@@H](C)c1c(Nc2ccc([C@H](N(C)C(=O)C3CCS(=O)(=O)CC3)C(F)(F)F)cc2)cnc2cc(Cl)nn12,cell-free assay,,competition with immobilised ligand,1 µM,remaining binding,87%
N#CCCc1ccc2c(c1)-c1[nH]c3ccc([N+](=O)[O-])cc3c1CC(=O)N2,cell-free assay,,,0.5 µM,remaining signal,91.1%
CC1=C(C#N)C(c2ccc3c(c2)c(NC(=O)c2ccccc2C)nn3C)C(C#N)=C(C)N1,cell-free assay,,competition with immobilised ligand,1 µM,remaining binding,100%
CCCS(=O)(=O)Nc1ccc(F)c(C(=O)c2c[nH]c3ncc(-c4ccc(Cl)cc4)cc23)c1F,enzyme activity,inhibitor,,1 µM,inhibition,< 10%
CN1CCC2(CC1)NC(=O)c1c(c3ccc(Cl)c(Cl)c3n1C)C2C#N (racemic),thermal stability,,DSF,10 µM,ΔTm,0.3 °C
Cc1ccc(NC(=O)c2ccc(C)c(C(F)(F)F)c2)cc1C#Cc1nn(C2CCC(O)CC2)c2ncnc(N)c12 (centres unmarked),cell-free assay,,,10 µM,remaining signal,66%
COc1ccc2c(O[C@@H]3C[C@H]4C(=O)N[C@]5(C(=O)O)CC5/C=C\CCCCC[C@H](NC(=O)OC5CCCC5)C(=O)N4C3)cc(-c3csc(NC(=O)C(C)C)n3)nc2c1C (some centres unmarked),cell-free assay,,competition with immobilised ligand,1 µM,remaining binding,100%
Cn1c2c(c3ccc(Cl)c(Cl)c31)C(C#N)C1(CCOCC1)NC2=O (centres unmarked),thermal stability,,DSF,10 µM,ΔTm,0.4 °C
COc1cccc2c(NCc3ccccc3)nc(-n3c(N)nc4ccccc43)nc12,target engagement in cells,inhibitor,chemoproteomics,20 mM,inhibition,3.5%
C[C@@H]1CN(c2cc(-c3n[nH]c4ccc(OC5(C)CC5)cc34)ncn2)C[C@H](C)O1,cell-free assay,,competition with immobilised ligand,0.1 µM,remaining binding,100%
CCCCNc1ncc2c(-c3ccc(F)cc3)nn(C[C@H]3CC[C@H](N)CC3)c2n1,target engagement in cells,inhibitor,chemoproteomics,20 mM,inhibition,5.7%
O=C(Nc1ccc(Oc2ccc(F)cc2)cc1)N1CCc2ncccc2[C@H]1c1ccc(F)cc1,cell-free assay,,competition with immobilised ligand,1 µM,remaining binding,100%
CCN(CC)CCNC(=O)c1c(C)[nH]c(/C=C2\C(=O)Nc3ccc(F)cc32)c1C,cell-free assay,,,0.5 µM,remaining signal,76.1%
CC(C)(C)c1nc2c(s1)c1nc(N)ncc1c1ccc(NS(=O)(=O)c3c(F)cccc3F)c(F)c12,enzyme activity,inhibitor,radiometric,1 µM,remaining activity,57%
O=C1Nc2ccc(Cl)cc2C1=Cc1cc(Cl)c(O)c(Cl)c1,cell-free assay,,,0.5 µM,remaining signal,94%
CC1CCCN1c1nccc(-c2cnn3ncccc23)n1 (centres unmarked),binding,,,1 µM,remaining binding,100%
O=C(Nc1cnc(Oc2ccc(F)cc2)nc1)N1CCc2ncccc2[C@@H]1c1ccc(F)cc1,cell-free assay,,competition with immobilised ligand,1 µM,remaining binding,82%
CC(C)(O)[C@H]1CC[C@H](Nc2ccc3ncc(-c4cccc(C(F)(F)F)c4)n3n2)CC1,enzyme activity,inhibitor,,1 µM,remaining activity,87%
